This note sets out measurements from the EternaBench riboswitch data.

The data set has as its system MS2 coat protein. The experiment in a line: apparent Kd, MS2 coat protein; higher = weaker binding; RNA-MaP array; tryptophan 2.4 mM where present. The procedure, abridged: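 The apparent Kd is the median of filtered binding-curve fits, one per cluster, to green signal normalised to red-channel RNA signal and control-cluster median Fmax. The clusters were on Illumina sequencing chips, and stalled E. coli RNA polymerase had transcribed the designs on them. Titration used SNAP-549-labelled MS2 coat protein from 0.7 or 1.5 nM, doubling to 3 µM, without and then with constant ligand, in 100 mM Tris-HCl pH 7.5, 80 mM KCl, 4 mM MgCl2, BSA, DTT, yeast tRNA and Tween-20.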

The mark [1] stands for this setting: designed as: OFF switch for tryptophan, no ligand.
The mark [2] stands for this setting: ligand present: tryptophan, designed as: OFF switch for tryptophan.
Where [3] appears, read: designed as: ON switch for tryptophan, no ligand.
Setting [4] is: ligand present: tryptophan, designed as: ON switch for tryptophan.

Consider “UAUAUAUAUCACUAACUGUUCUUGAGGUCUCGAGGACCGGUACGGCCGCCACUCGUGCCGCCUCACAUGAGGAUCACCCAUGUCC”, for which the “apparent Kd” value is, setting by setting: under setting [1], 53.7 nM; under setting [2], 57 nM.
Regarding “GCUAGGUCAUCGGCCGCCACUAACGACGGUUCCAACAUGAGGAUCACCCAUGUGCCACAUGCGCAUAGGACCGGGAUGACCUAGC”, the “apparent Kd” value by setting is: under setting [3], 33 nM; under setting [4], 21 nM.
For the sequence “AUAAUAAUACAUGAGGAUCACCCAUGUAUGCGAGGACCGGUACGGCCGCCACUCGACCUCAUGCAUACAUGAGGAUCACCCAUGU”, the “apparent Kd” value by setting is: under setting [3], 32.5 nM; under setting [4], 62 nM.
For the sequence “UUAUAAGUACCGGUCCUCAGAUCCUCAUGACGAGGACCGGUACGGCCGCCACUCGAAACAUGAGGAUCACCCAUGUAAUAAUACC”, the “apparent Kd” value came to 37.5 nM under setting [1] and 29.1 nM under setting [2].
In the same order, the values of “UGCUAGUGAUCGGCCGCCACUGGCACCUUGAGGAUCCUGCUAAAGUACAUGAGGAUCACCCAUGUCAGGACCGGGAUCAUCAGUG” are 10.4 nM and 10.5 nM.
Turning to “AUGGUCGACGAUCUGCGAAAAGCAGAUCGACGAGGACCGGUACGGCCGCCACUCGUGUUCAUUAAACAUGAGGAUCACCCAUGUA”, the “apparent Kd” value worked out at 48.8 nM under setting [3] and 21.1 nM under setting [4].
As for “AAACAUGAGGAUCACCCAUGUAUACUUAGACGAGGACCGGUACGGCCGCCACUCGAACUUCAAGAUUUGGCGGAAAAUGUAUGUA”, the “apparent Kd” value is, setting by setting: under setting [1], 11.3 nM; under setting [2], 12.9 nM.
In the case of “AGCCGCGUUCUUUCUUUCUUUCUAGCGGCACGAGGACCGGUACGGCCGCCACUCGCCCACAUGAGGAUCACCCAUGUAGUGGGUG”, the “apparent Kd” value under setting [1] is 18.8 nM and the “apparent Kd” value under setting [2] worked out at 80.6 nM.
Turning to “ACAUGAGGAUCACCCAUGUACAUCACCCGACGAGGACCGGUACGGCCGCCACUCGGGUAUAUAUAUACAUCGGGUGAUUUUACGU”, the “apparent Kd” value was 18.5 nM under setting [3] and 18 nM under setting [4].
As to “CCUCAAUAGACGGCCGCCACUGAAACAUGCGGAUACAUGAGGAUCACCCAUGUGGGUGUGUUACGCAGGACCGGGUCAAGACCCG”, the “apparent Kd” value under setting [3] stood at 345 nM and the “apparent Kd” value under setting [4] amounted to 480 nM.
As for “UAUCUACAUAUAUAGGUUAUUCGAUUAUUUCGAGGACCGGUACGGCCGCCACUCGUUAACAUAUACAUGAGGAUCACCCAUGUUA”, the “apparent Kd” value amounted to 15.4 nM under setting [3] and 14.5 nM under setting [4].
Regarding “UAAACUACACAUGAGGAUCACCCAUGUGGCCGAGGACCGGUACGGCCGCCACUCGUGUGUUAAUAAAAGAACUGCAAAGUUCCUU”, the “apparent Kd” value reads like this: under setting [3], 295 nM; under setting [4], 86.1 nM.
For the sequence “GACCCAUGAGUUGCAAAAGCUCAUGGGUCGCGAGGACCGGUACGGCCGCCACUCGGCUGUACAUGAGGAUCACCCAUGUCAGGGU”, the “apparent Kd” value is, setting by setting: under setting [3], 371 nM; under setting [4], 529 nM.
In the same order, the values of “CGAUAUGGGACGGCCGCCACUAUUAUGUAACAAAAUAAACAUGAGGAUCACCCAUGUACAUGGGAUAGGACCGGGUCCUAUAACG” are 32.4 nM and 19.9 nM.

In general, apparent Kd refers to the concentration giving half-maximal binding under the conditions of the assay.
